Assay outcomes (PubChem)
Only a selection was taken, and hits are over-represented in it overall.
L major viab = inhibitors of Leishmania major promastigote growth; 200,000 tested, 9% active; AID 1063; Leishmania major promastigotes, resazurin fluorescence viability; inhibition, % at 10 µM;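 note: promastigotes grown with compound for 44 hours at 28 °C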
PKD1 kinase inh = PKD1 (human) kinase inhibition | Q15139 | PKD1 kinase fluorescence polarization assay | inhibition, % (test concentration not listed) | 200,000 tested, 0.056% active | AID 797
ABCG2 inh = human ABCG2 inhibition, ABCB1 as counter-screen. Q9UNQ0. IgMXP3 cells, JC-1 efflux, flow cytometry. inhibition, % at 6.6 µM. 190,000 tested, 0.1% active;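 active = inhibition above 80%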;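 note: 0% = DMSO and 100% = nicardipine control wells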
Target sequence (Q9UNQ0 whole entry, looked up): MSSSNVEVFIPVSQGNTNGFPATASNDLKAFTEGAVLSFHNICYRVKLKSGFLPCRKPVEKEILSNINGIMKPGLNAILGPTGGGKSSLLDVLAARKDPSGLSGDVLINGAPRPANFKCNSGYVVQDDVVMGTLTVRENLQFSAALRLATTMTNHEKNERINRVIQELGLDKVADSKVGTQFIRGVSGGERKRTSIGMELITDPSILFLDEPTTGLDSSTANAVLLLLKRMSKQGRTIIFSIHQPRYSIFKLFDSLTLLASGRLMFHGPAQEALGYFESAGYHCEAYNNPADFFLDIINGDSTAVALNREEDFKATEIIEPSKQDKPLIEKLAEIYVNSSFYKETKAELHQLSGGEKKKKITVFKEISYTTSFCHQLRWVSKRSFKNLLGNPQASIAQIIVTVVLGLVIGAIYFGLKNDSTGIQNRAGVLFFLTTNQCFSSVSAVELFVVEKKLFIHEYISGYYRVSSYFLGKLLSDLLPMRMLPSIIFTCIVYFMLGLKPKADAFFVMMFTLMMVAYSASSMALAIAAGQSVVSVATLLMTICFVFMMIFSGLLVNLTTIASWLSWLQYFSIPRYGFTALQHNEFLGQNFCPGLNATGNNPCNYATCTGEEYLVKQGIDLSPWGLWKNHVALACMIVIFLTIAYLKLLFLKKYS
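Assay system – ABCG2 IgMXP3 and barcoded ABCB1 CCRF-Adr cell mix · Input – 3 million cells/mL in well · Reagent – JC-1 fluorescent substrate · Compound – single test compound dose, 6.6 µM final · Timing – 10 min exposure at 25 °C with rotation, no wash · Detection – flow cytometry of retained JC-1 fluorescence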
Avidin fluor = avidin bead compound fluorescence profile; fluorescence (KMESF) at 10 µM; 220,000 tested, 0.38% active; Avidin beads, compound fluorescence 488/530 nm, flow cytometry; hits give high values; in the data active = fluorescence above about 47
GSH bead fluor = GSH bead compound fluorescence profile | GSH beads flow cytometry, compound fluorescence 488/530 nm; hits give high values | fluorescence (KMESF) at 10 µM | 190,000 tested, 0.25% active; in the data active = fluorescence above about 89;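 note: glutathione beads carrying GST-tagged Bcl family fusion proteins plus one bare bead set; values are compound well signal with DMSO vehicle wells as background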
ABCB1 block = human ABCB1 inhibition, ABCG2 as counter-screen; CCRF-Adr cells, JC-1 efflux, flow cytometry; inhibition, % at 6.6 µM; 190,000 tested, 0.067% active; in the data active = inhibition above about 40%;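 note: 0% = vehicle and 100% = reference inhibitor; higher value means more JC-1 retained so stronger ABCB1 efflux block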
Numbers without * were called inactive; . = no result given. Cut-off read from the data, not from the text of the source, unless noted: active = inhibition above about 50%; inactive = the rest.

SMILES | L major viab | PKD1 kinase inh | ABCG2 inh | Avidin fluor | GSH bead fluor | ABCB1 block
Cc1ccc(NC(=O)COC(=O)/C=C/c2c(C)nn(-c3ccc(F)cc3)c2Cl)cc1F | -9 | -8 | -3 | 3 | 19 | 0
Cc1ccc2nc(-c3cccc(NC(=O)c4ccco4)c3)[nH]c2c1 | 49 | 1 | 0 | 11 | 35 | 1
COc1ccc(NC(=O)Cn2nnc(-c3ccccc3NS(=O)(=O)c3ccc(OC)cc3)n2)cc1 | 69* | 0 | -3 | 4 | 6 | -1
NC(=O)C1CCN(CC(=O)Nc2ccccc2Sc2ccccc2)CC1 | 3 | 13 | 1 | 8 | 19 | 1
Cc1ccc(NC(=S)NCC(C)C)cc1 | 78* | -3 | 6 | 12 | 9 | 0
COC(=O)/C=C1\C(=O)N(c2nc3ccc(OC)cc3s2)C(=S)N1c1ccc(F)cc1 | 67* | -13 | 0 | 33 | 17 | 0
COC(=O)C1=CN(C(C)C)C=C(C(=O)OC)C1c1cc(Br)c(OC)c(OC)c1 | 100* | 0 | 2 | 5 | 33 | 1
COc1ccc(C2(CNC(=O)c3ccc(OC)c([N+](=O)[O-])c3)CCCCC2)cc1OC | 87* | -4 | 38 | 12 | 5 | 8
Cc1ccc(C)c(NC(=S)NCCN(C2CCCCC2)C2CCCC2)c1 | 42 | -5 | 22 | 12 | 14 | 0
O=C(Cn1c(C(=O)N2CCN(C3CCCCC3)CC2)cc2sccc21)c1ccccc1 | 81* | 9 | 1 | 9 | 11 | 3
COc1ccc(CN2CCN(S(=O)(=O)c3ccc(F)cc3)CC2)c(OC)c1OC | 28 | 3 | 2 | 9 | 56 | 0
COc1ccc(/C=N/c2oc(-c3ccccc3)cc2C#N)cc1OC | -2 | 0 | 13 | 41 | 10 | 0
CCOc1ccc(OCCN(C)Cc2ccccc2)cc1 | 93* | -4 | 2 | 13 | 35 | -1
Cc1onc(-c2ccccc2)c1C(=O)Nc1ccc(S(=O)(=O)NC(C)(C)C)cc1 | -4 | 0 | 5 | 10 | 27 | 1
CCCCN(CC)CCCNC(=S)Nc1ccc2nc3n(c(=O)c2c1)CCCCC3 | 5 | -11 | 11 | 12 | 21 | 2
CCCOc1ccc(CN(CCC#N)C(=S)NC(=O)c2ccccc2)cc1 | 85* | -4 | -4 | 10 | 6 | -1
CCOC(=O)COc1c(Cl)cc(C2NC(=S)NC(c3ccccc3)=C2C(C)=O)cc1OCC (centres undefined) | 1 | -7 | 5 | 8 | 19 | 0
Cc1cc(NCc2ccccc2)nc2ccccc12 | 53* | 4 | 2 | 6 | 18 | 0
CCCNC(=S)NC1CC2CCC(C1)N2Cc1ccccc1 (centres undefined) | 66* | -6 | 0 | 9 | 13 | 0
N/C(=N\OC(=O)CSc1ccccc1)c1cccc([N+](=O)[O-])c1 | 81* | -6 | 22 | 5 | 8 | 0
C=CCC(C)(NCc1ccccc1)c1ccc(C)cc1 (centres undefined) | 69* | -6 | 9 | 14 | 5 | 1
COc1ccc(/C=N/NC(N)=S)cc1OC(=O)c1cccc2ccccc12 | 99* | 1 | 2 | 32 | 15 | 0
COc1ccc(NC(=O)N2CCOCC2)cc1OC | 3 | -3 | 0 | 6 | 261* | 0
CCC(=O)Nc1nnc(SCc2ccccc2F)s1 | 20 | 3 | 1 | 12 | 10 | 0
CCCCC(=O)Nc1ccc(C(=O)N2CCCC(C(=O)OCC)C2)cc1 (centres undefined) | -5 | -5 | 6 | 11 | 50 | 1
SMILES | L major viab | PKD1 kinase inh | ABCG2 inh | Avidin fluor | GSH bead fluor | ABCB1 block
COc1cccc(CN2CCCC(C(=O)c3ccc4c(c3)OCO4)C2)c1OC (centres undefined) | 90* | 3 | -4 | 10 | 16 | -2
O=C(CN1CCOCC1)N1CCN(c2nnc(-c3ccccc3)c3ccccc23)CC1 | 2 | 7 | 1 | 8 | 55 | 0
c1ccc(-c2cccc(-c3ccccn3)n2)nc1 | 100* | 8 | 1 | 28 | 21 | 0
COc1ccc(Nc2nc(N3CCCC3)nc(N3CCCC3)n2)c(OC)c1 | 49 | -8 | 0 | 5 | 29 | 0
O=C(c1ccc(Cl)cc1)C1CCCN(Cc2ccc(Oc3ncccn3)cc2)C1 (centres undefined) | 86* | -5 | 4 | 8 | 13 | 3
CNc1ccc(C2(O)C(=O)c3ccccc3C2=O)cc1 | -7 | -14 | 11 | 3 | 9 | 1
CC1CCCC(C)N1C(=O)COc1ccc(F)cc1 (centres undefined) | -3 | 3 | 3 | 11 | 13 | 0
O=c1[nH]c(-c2ccccn2)nc2ccccc12 | 7 | -4 | 2 | 6 | 62 | 0
COc1ccccc1NS(=O)(=O)c1cccc2nsnc12 | . | . | . | 6 | . | .
O=P(c1ccccc1)(c1ccccc1)N(c1ccccc1)c1ccccc1 | 65* | -7 | 1 | 8 | 9 | 1
COc1ccc(C(c2nnnn2C2CCCC2)N2CCC(C)CC2)cc1 (centres undefined) | 90* | -3 | 38 | 15 | 39 | 1
c1ccc(-c2nnc(-c3ccccc3)o2)cc1 | 1 | 0 | 0 | 7 | 20 | 0
CCn1cc(C(=O)NC(C)C23CC4CC(CC(C4)C2)C3)cn1 (centres undefined) | 43 | 5 | 54 | 16 | 12 | 2
O=C(NCc1ccc2c(c1)OCO2)c1ccc(CS(=O)(=O)Cc2cccc(Cl)c2)o1 | 79* | -9 | 3 | 15 | 7 | 1
O=C(NNC(=O)c1ccc2nonc2c1)Nc1ccc(Cl)cc1 | . | . | . | 6 | . | .
O=C1C=C(NCc2ccccc2)c2ccccc2C1=O | 97* | 2 | 6 | 10 | 10 | 1
CC1CCN(CCOCCOc2ccccc2Br)CC1 | 82* | 1 | 1 | 8 | 17 | 0
Cc1nn(-c2ccccc2)c(Cl)c1/C=N/NC(=O)c1cccc(S(=O)(=O)N2CCCC2)c1 | -8 | -3 | 4 | 3 | 4 | 2
CC(C)Nc1nc(NC(C)C)nc(SCC(N)=O)n1 | -7 | -3 | 2 | 10 | 21 | 0
COCCCNCCOc1ccc(C)cc1[N+](=O)[O-] | 90* | -3 | 4 | 15 | 3 | 0
O=C(OCc1ccccn1)c1ccc(COc2ccc3ccccc3c2)o1 | . | . | . | 7 | . | .
CCOC(=O)/C=C1\SCC(=O)N1Cc1ccc(Br)cc1 | 4 | -5 | 1 | 20 | 21 | 0
COc1ccccc1NC(=O)C1CCCN(c2nc(C)cc(C)n2)C1 (centres undefined) | 7 | -2 | 11 | 5 | 15 | 1
CC(C)C(=O)N1CCN(c2ccc([N+](=O)[O-])c(NC(C)c3ccccc3)c2)CC1 (centres undefined) | 17 | 1 | 22 | 12 | 14 | 9
